This passage reports MIC and IC50 results from ChEMBL document CHEMBL2163240, “Griseusins F and G, spiro-naphthoquinones from a tin mine tailings-derived alkalophilic Nocardiopsis species” (J Nat Prod, 2012).

SMILES strings stand for the structures. ≈ marks a conversion by molar mass, not a printed value.

The test system of one assay is Micrococcus luteus. Nature of the assay: Antibacterial activity against Micrococcus luteus after overnight incubation by agar well diffusion assay. Type of assay: functional. On the technique in general: A growth-free zone around the sample is the usual read-out of agar diffusion tests.
Another assay concerns Staphylococcus aureus. Kind of assay: Antibacterial activity against Staphylococcus aureus ATCC 29213 after overnight incubation by agar well diffusion assay. Type of assay: functional.
The subject of a further assay is Bacillus subtilis. Nature of the assay: Antibacterial activity against Bacillus subtilis after overnight incubation by agar well diffusion assay. Type of assay: functional.
A further assay concerns ACHN. Kind of assay: Cytotoxicity against human ACHN cells after 24 to 72 hrs by MTT assay. Type of assay: functional, cell-based. Summed up: (§1)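 Cells (from Kunming Medical University) seeded at 5 × 10^4 cells/mL, preincubated 24 h at 37 °C, then given graded concentrations of test chemical in DMSO; cisplatin as positive control. MTT staining after 24, 48 and 72 h, OD 492 nm versus negative control; IC50 = concentration giving 50% cell death, from concentration–viability plot.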
For orientation: Formazan colour is commonly taken as a measure of viable cells.

A further assay relates to CFPAC-1. Nature of the assay: Cytotoxicity against human CFPAC-1 cells after 24 to 72 hrs by MTT assay. The format is functional, cell-based. The method in brief: as §1
Assay [1] is described as follows: Cytotoxicity against human MDA-MB-435S cells after 24 to 72 hrs by MTT assay. Type of assay: functional, cell-based. The method in brief:
as §1

Another assay deals with HCT-116. Nature of the assay: Cytotoxicity against human HCT116 cells after 24 to 72 hrs by MTT assay. The format is functional, cell-based. The method in brief: as §1
The subject of another assay is B16. Kind of assay: Cytotoxicity against mouse B16 cells after 24 to 72 hrs by MTT assay. The format is functional, cell-based. Summed up:
as §1

In the case of `O=C(O)c1cn(C2CC2)c2cc(N3CCNCC3)c(F)cc2c1=O` [CIPROFLOXACIN], the values for the MIC against Micrococcus luteus, in the assay with Staphylococcus aureus and against Bacillus subtilis were 1.19 µg/mL (≈ 3.59 µM), 0.28 µg/mL (≈ 0.845 µM) and 0.64 µg/mL (≈ 1.93 µM), respectively.
As to `CC(=O)C[C@]12C(=O)c3cccc(O)c3C(=O)[C@H]1[C@@]1(O[C@H](C)CC(=O)[C@H]1O)O[C@@H]1CC(=O)O[C@@H]12` [GRISEUSIN G], the IC50 in the assay on ACHN turned out to be 460 nM; with CFPAC-1, 420 nM; in assay [1] it was 690 nM; in the assay on HCT-116, 580 nM; in the assay on B16 it was 370 nM. Further, the minimal inhibitory concentration (MIC) against Micrococcus luteus was 1.47 µg/mL (≈ 3.21 µM); against Staphylococcus aureus, 0.8 µg/mL (≈ 1.75 µM); against Bacillus subtilis, 1.33 µg/mL (≈ 2.9 µM).
Regarding `CC(=O)C[C@]12C(=O)c3cccc(O)c3C(=O)[C@H]1[C@@]1(O[C@H](C)C[C@H](O)[C@H]1O)O[C@@H]1CC(=O)O[C@@H]12` [GRISEUSIN F], the IC50 with ACHN is 550 nM; with CFPAC-1, 640 nM; in assay [1] it was 820 nM; in the assay on HCT-116 it was 700 nM; in the assay with B16 it was 430 nM. Further, the figures for the MIC in the assay with Micrococcus luteus, against Staphylococcus aureus and in the assay with Bacillus subtilis were 1.27 µg/mL (≈ 2.76 µM), 0.91 µg/mL (≈ 1.98 µM) and 1.65 µg/mL (≈ 3.58 µM), respectively.

The term MIC denotes the lowest concentration that inhibits growth of the organism. Read a low MIC as a more susceptible organism. A word on the IC50: it is the midpoint of a concentration-inhibition curve. Higher therefore signals weaker potency in that assay.
